Data set [1] addresses Glyceraldehyde-3-phosphate dehydrogenase (Oryctolagus cuniculus) (UniProt P46406). The experiment in a line: Residual activity of rabbit muscle GAPDH at 1 uM after 60 mins by spectrophotometry.
For data set [2] the target is unchanged. The experiment in a line: Binding affinity to rabbit muscle GAPDH assessed as structural modifications of Cys149, Cys153 and Cys244 at 5 mM after 60 mins by MALDI-TOF MS.
The nature of data set [3]: Binding affinity to alkyl hydroperoxide reductase subunit C C165S mutant peptide D41 to G51 (unknown origin) assessed as sulfinic acid or sulfinamide modification by MALDI-TOF MS. An outline of the steps: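 Pre-reduced, desalted AhpC C165S (50 μM) incubated with HNO donor (1, 5, 10, 50 equiv) in 0.1 M Tris pH 7.6, 60 min at room temperature. Buffer exchanged into ammonium bicarbonate, then Asp-N digest (20:1 w/w, 37 °C, 12−16 h). Digest mixed 1:1 with dihydroxybenzoic acid matrix; D41−G51 peptide mass read by MALDI-TOF.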

Data set [4] deals with Glyceraldehyde-3-phosphate dehydrogenase (Oryctolagus cuniculus) (UniProt P46406). The experiment in a line: Binding affinity to rabbit muscle GAPDH peptide V232 to R245 assessed as formation of sulfinic acid of Cys244 by LC-MS analysis. The method in brief:
(§1)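 GAPDH from rabbit muscle, untreated or donor-treated, digested with trypsin (monomer:trypsin 20:1 w/w) in 50 mM Tris-HCl, 37 °C, 12−16 h; quenched by freezing. 10 μM digest in 1:1 2% formic acid/methanol run by LC-MS on a high-resolution Orbitrap in positive ion mode; tryptic peptides identified by m/z.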

The nature of data set [5]: Binding affinity to alkyl hydroperoxide reductase subunit C C165S mutant (unknown origin) assessed as unreacted thiol in peptide D41 to G51 by LC-MS analysis. The method in brief: (§2)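 AhpC C165S pre-reduced with DTT 30 min, desalted on spin column, concentration by A280 (ε 23400 M−1 cm−1). Protein (50 μM) treated with HNO donor (1, 5, 10, 50 equiv) in 0.1 M Tris pH 7.6, room temperature, 60 min; desalted into 25 mM ammonium bicarbonate pH 7.75. Asp-N digest (20:1 w/w, 37 °C, 12−16 h). LC-MS of D41−G51 peptide on high-resolution Orbitrap, positive ion mode.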

Data set [6] addresses Glyceraldehyde-3-phosphate dehydrogenase (Oryctolagus cuniculus) (UniProt P46406). The experiment in a line: (§3) Inhibition of rabbit muscle GAPDH assessed as residual enzyme activity after 60 mins by spectrophotometry. The method in brief:
(§4)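 Rabbit muscle GAPDH incubated with donor (0.1, 0.5, 1, 5, 10, 100 μM) in 0.1 M sodium phosphate pH 7.4, 25 °C, 60 min. NAD+ and glyceraldehyde-3-phosphate then added in a sealed cuvette; NADH formation followed at 340 nm every minute for 30 min. Runs typically in triplicate, mean ± SE; IC50 from sigmoidal fit of percent-of-control activity.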

The target in data set [7] is Glyceraldehyde-3-phosphate dehydrogenase (Oryctolagus cuniculus, UniProt P46406). Described as §3. The method in brief:
as §4

Data set [8] deals with Glyceraldehyde-3-phosphate dehydrogenase (Oryctolagus cuniculus) (UniProt P46406). The experiment in a line: Binding affinity to rabbit muscle GAPDH tryptic peptide I143 to K159 assessed as formation of disulfide bond by LC-MS analysis. The method in brief:
as §1

Data set [9] shares this target. The experiment in a line: Reversible inhibition of rabbit muscle GAPDH assessed as residual enzyme activity at 1 uM after 60 mins followed by incubation with DTT by spectrophotometry relative to control. An outline of the steps: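 GAPDH (rabbit muscle) exposed to inhibitor for 60 min in 0.1 M phosphate pH 7.4 at 25 °C, then incubated with DTT (100 mM) for 60 min. Residual activity measured by NADH build-up at 340 nm after adding NAD+ and glyceraldehyde-3-phosphate, read each minute over 30 min; expressed as percent of control.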

Data set [10] has the same target. The experiment in a line: Binding affinity to rabbit muscle GAPDH assessed as structural modifications at 5 mM after 60 mins by SDS-PAGE.
Data set [11] can be described thus: Binding affinity to alkyl hydroperoxide reductase subunit C C165S mutant (unknown origin) assessed as formation of sulfinic acid of Cys46 of peptide D41 to G51 by LC-MS analysis. An outline of the steps:
as §2

Data set [12] can be described thus: Binding affinity to alkyl hydroperoxide reductase subunit C C165S mutant (unknown origin) assessed as presence of S-nitrosated D41 to G51 peptide by LC-MS analysis. The method in brief:
as §2

In data set [13] the target is Glyceraldehyde-3-phosphate dehydrogenase (Oryctolagus cuniculus) (UniProt P46406). The experiment in a line: Binding affinity to rabbit muscle GAPDH peptide V232 to R245 assessed as formation of S-nitrosated peptide by LC-MS analysis.
For data set [14] the target is unchanged. The experiment in a line: Binding affinity to rabbit muscle GAPDH peptide V232 to R245 assessed as formation of sulfinic acid and N-phenylsulfinamide by LC-MS analysis.
The nature of data set [15]: Binding affinity to alkyl hydroperoxide reductase subunit C C165S mutant (unknown origin) assessed as formation of sulfinic acid by LC-MS analysis. An outline of the steps:
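AhpC C165S reduced with DTT, desalted by spin column, quantified at 280 nm; 50 μM protein incubated with compound (1, 5, 10, 50 equiv) in 0.1 M Tris pH 7.6, room temperature, 60 min; desalted into 25 mM ammonium bicarbonate, Asp-N digest (20:1 w/w, 37 °C, 12–16 h); Orbitrap LC-MS, 55 min gradient, positive ion.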

Data set [16] deals with Glyceraldehyde-3-phosphate dehydrogenase (Oryctolagus cuniculus) (UniProt P46406). The experiment in a line: Binding affinity to rabbit muscle GAPDH peptide V232 to R245 assessed as formation of mixture of sulfinamide and sulfinic acid by LC-MS analysis. The method in brief:
as §1

A short description of data set [17]: Binding affinity to alkyl hydroperoxide reductase subunit C C165S mutant (unknown origin) assessed as formation of mixture of sulfinamide and sulfinic acid at Cys46 by LC-MS analysis. The method in brief:
as §2

Data set [18] can be described thus: Binding affinity to alkyl hydroperoxide reductase subunit C C165S mutant (unknown origin) assessed as structural modifications by SDS-PAGE.
Data set [19] can be described thus: Half life of the compound in neutral buffer at 1 mM by stopped-flow UV-Vis spectrophotometry. In kind it is physicochemical. The conditions noted are these: 1000 µM.
Data set [20] in a line: Chemical stability of the compound in neutral buffer assessed as rate constant at 1 mM by stopped-flow UV-Vis spectrophotometry. Type of data set: physicochemical. The conditions noted are these: 1000 µM.
The nature of data set [21]: Binding affinity to alkyl hydroperoxide reductase subunit C C165S mutant (unknown origin) assessed as formation of sulfinamide and sulfinic acid by LC-MS analysis. An outline of the steps: as §2

pIC50: −log10 of the molar value. Counter-ions that a name gives are not always drawn. Active and inactive are the calls of the source. The calls are words filed in the database; no cut-off is given here.

For orientation: residual activity means the share of the control activity or signal that is left under treatment. A word on the pIC50: it is the negative decadic logarithm of the IC50, by convention in mol/L.

Sequence of Glyceraldehyde-3-phosphate dehydrogenase (P46406 whole entry): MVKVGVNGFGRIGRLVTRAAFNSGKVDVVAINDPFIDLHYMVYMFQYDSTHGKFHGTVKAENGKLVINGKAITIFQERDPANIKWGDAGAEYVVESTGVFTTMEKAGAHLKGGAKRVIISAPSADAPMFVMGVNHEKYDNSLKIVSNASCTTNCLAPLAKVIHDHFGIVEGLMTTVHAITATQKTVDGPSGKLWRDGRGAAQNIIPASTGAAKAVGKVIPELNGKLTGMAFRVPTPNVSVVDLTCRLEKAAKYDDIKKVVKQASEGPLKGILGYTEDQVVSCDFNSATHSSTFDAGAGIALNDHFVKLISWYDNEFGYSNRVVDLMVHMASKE
Sequence of Glyceraldehyde-3-phosphate dehydrogenase (Oryctolagus cuniculus) (P46406 whole entry, looked up): as the sequence (P46406 whole entry) above

Take `CC(C)(C)C(=O)OC1(N=O)CCCCC1`: the residual activity in [1] was determined as 76%. The result in data set [2], in [3], in [4], in data set [8] and in data set [11] was Active. The outcome in data set [5] and in data set [10] was inactive. Moreover, the inhibition result in data set [6] was “Dose-dependent effect”. In data set [7], the pIC50 was 6.82. Besides, in data set [9], the Activity stood at 88%.

Turning to `CCN(CC)N(O)N=O`, the result in data set [12] and in data set [13] was Active.

Regarding `N[C@@H](CCC(=O)N[C@@H](CSN=O)C(=O)NCC(=O)O)C(=O)O`, the outcome in data set [12] was Active.

Turning to `O=Nc1ccccc1`, the result in data set [14], in data set [15] and in [8] was Active.

`O=S(=O)(NO)c1ccccc1Br`: the outcome in [16], in data set [17] and in data set [8] was Active.

In turn, `CC(=O)OC1(N=O)CCCCC1` [1-NITROSOCYCLOHEXYL ACETATE] yielded a residual activity in data set [1] of 5%. Moreover, the result in data set [2], in data set [3], in data set [4], in [18], in data set [8] and in data set [11] was Active. In addition, the outcome in data set [5] and in data set [10] was inactive. Also, the inhibition result in data set [6] was “Dose-dependent effect”. In data set [7], the pIC50 is 6.70. For the same compound, in data set [9], the Activity stood at 12%.

The compound `O=NC1(OC(=O)C(F)(F)F)CCCCC1` [1-NITROSOCYCLOHEXYL TRIFLUOROACETATE] displayed a residual activity in data set [1] of 42%. This compound gave a t1/2 in [19] of 0.121 s. The outcome in data set [17] and in data set [3] was Active. For the same compound, the K in data set [20] was 5.74 s⁻¹. For the same compound, the result in [5] was inactive. Also, the pIC50 in data set [7] was 6.17.

In the case of `[O-][N+]([O-])=NO` [ANGELI'S SALT], the result in data set [16], in data set [2], in data set [3], in [8] and in data set [21] was Active. Also, the result in data set [5] and in [10] was inactive. The inhibition result in data set [6] was “Dose-dependent effect”. Also, the negative-log IC50 (pIC50) in data set [7] is 6.40.

The values are drawn from ChEMBL document CHEMBL2417429, “Direct and nitroxyl (HNO)-mediated reactions of acyloxy nitroso compounds with the thiol-containing proteins glyceraldehyde 3-phosphate dehydrogenase and alkyl hydroperoxide reductase subunit C” (J Med Chem, 2013).
